KCNQ1 act = potentiates or activates the human KCNQ1 potassium channel; P51787; CHO-K1 KCNQ1, thallium flux FluxOR fluorescence; active compounds read high; B-score at 10 µM; 310,000 tested, 0.35% active; AID 2648;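 active = fluorescence ratio B-score, a plate-corrected score, at least three library SD, with initial intensity B-score within 5 SD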
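Medium – assay buffer, equal DMSO in all wells · Material – CHO-K1 cell line with stable KCNQ1 potassium channel expression · Signal – kinetic FluxOR thallium fluorescence, 10-s 1-Hz baseline, 110-s post-stimulus read · Compound – single concentration per compound, DMSO matched to controls · Schedule – 37 °C overnight plating, 90-min dark dye load, 20-min compound pretreatment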
hERG protect = shields human hERG channel from block by proarrhythmic agents. Q12809. CHO-hERG, FluxOR thallium flux, dofetilide IC70 present. activation (rescue from dofetilide block), less the hit threshold, % at 10 µM. 310,000 tested, 0.51% active. AID 1511;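 active = activation above the mean of controls blocked by dofetilide plus 5 SD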;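 note: thallium influx through hERG after potassium depolarization seen as dye fluorescence rise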
Target sequence (Q12809 whole entry, looked up): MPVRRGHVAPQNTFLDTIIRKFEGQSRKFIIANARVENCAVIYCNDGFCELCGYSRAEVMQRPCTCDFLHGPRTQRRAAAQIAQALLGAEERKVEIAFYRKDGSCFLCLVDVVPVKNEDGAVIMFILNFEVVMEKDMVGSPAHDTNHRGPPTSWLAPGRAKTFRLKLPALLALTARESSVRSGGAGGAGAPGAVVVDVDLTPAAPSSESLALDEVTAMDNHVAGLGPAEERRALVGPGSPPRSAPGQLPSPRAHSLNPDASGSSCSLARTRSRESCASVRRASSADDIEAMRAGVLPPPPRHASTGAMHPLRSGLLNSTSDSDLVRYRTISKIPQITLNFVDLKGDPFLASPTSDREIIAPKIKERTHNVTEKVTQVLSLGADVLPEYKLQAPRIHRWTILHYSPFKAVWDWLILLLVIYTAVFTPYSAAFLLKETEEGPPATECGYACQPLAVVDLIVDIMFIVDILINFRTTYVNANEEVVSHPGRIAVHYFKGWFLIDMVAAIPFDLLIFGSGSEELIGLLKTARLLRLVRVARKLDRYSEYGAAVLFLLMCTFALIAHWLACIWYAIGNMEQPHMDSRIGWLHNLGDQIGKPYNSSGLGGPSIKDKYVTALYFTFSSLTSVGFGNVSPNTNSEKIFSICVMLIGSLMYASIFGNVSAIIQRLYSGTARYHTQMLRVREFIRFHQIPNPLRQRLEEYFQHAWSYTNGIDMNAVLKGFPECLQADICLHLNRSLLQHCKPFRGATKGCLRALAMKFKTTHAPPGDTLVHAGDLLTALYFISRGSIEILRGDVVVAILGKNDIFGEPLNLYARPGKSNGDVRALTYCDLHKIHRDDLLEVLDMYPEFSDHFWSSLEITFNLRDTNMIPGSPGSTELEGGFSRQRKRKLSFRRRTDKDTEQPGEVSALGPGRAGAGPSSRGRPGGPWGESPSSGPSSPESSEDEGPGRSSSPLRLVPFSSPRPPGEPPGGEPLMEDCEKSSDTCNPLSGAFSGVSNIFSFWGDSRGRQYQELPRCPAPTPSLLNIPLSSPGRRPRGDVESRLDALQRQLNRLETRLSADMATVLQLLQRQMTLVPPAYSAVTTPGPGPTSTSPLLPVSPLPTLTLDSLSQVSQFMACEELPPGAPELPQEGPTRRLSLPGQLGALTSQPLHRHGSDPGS
Kir21 block = inhibitors of mouse Kir2.1 inward-rectifier potassium channel | HEK293-Kir2.1, FluxOR thallium flux fluorescence; active compounds read low | B-score at 10 µM | 310,000 tested, 0.85% active | AID 1672;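 active = fluorescence ratio B-score at or below minus 3 SD of library scores, with starting-brightness B-score within 2 SD, cut at about -4.2 in these data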;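 note: channel flux triggered by added potassium and thallium sulfate stimulus; B-score of peak minus minimum fluorescence over baseline after thallium stimulus; more negative B-score means stronger Kir2.1 block with less thallium influx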
KCNK9 block = human KCNK9 channel inhibition; B-score at 10 µM; AID 488922; 310,000 tested, 1.2% active; Q9NPC2; HEK293 KCNK9, FluxOR thallium flux fluorescence; active compounds read low;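 active = ratio B-score over 3 SD below the library mean, with starting fluorescence within 5 SD of its mean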;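 note: negative B-score means less thallium flux so channel inhibition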
KCNQ1 block = inhibitors of human KCNQ1 potassium channel; CHO-K1 KCNQ1, FluxOR thallium flux fluorescence; active compounds read high; 310,000 tested, 1.3% active; B-score at 10 µM; AID 2642; P51787;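 active = compounds whose thallium flux B-score, printed positive for inhibition, exceeds three library SD while starting fluorescence stays within three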;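 note: channel opened by potassium depolarization with thallium stimulus after 20 min compound exposure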
KCNK3 inh = human KCNK3 channel inhibition, primary screen; B-score at 10 µM; CHO-KCNK3 thallium flux, FluxOR fluorescence; active compounds read low; 340,000 tested, 0.84% active; AID 602410; O14649;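 active = B-score under library mean minus 4 SD, starting fluorescence ratio at most library mean plus 5 SD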;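 note: more negative B-score means stronger inhibition of thallium flux through KCNK3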
KCNQ1 inh valid = confirmation of human KCNQ1 potassium channel inhibitors; shares compounds with KCNQ1 block; KCNQ1 cell line, FluxOR thallium flux fluorescence; inhibition, % at 10 µM; 1,600 tested, 93% active; AID 588353;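 active = primary screen active, with duplicate mean exceeding buffer control mean plus 3 SD of buffer wells, cut at about 28% in these data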
CHO Tl flux = activity in parental CHO cells lacking KCNQ1; shares compounds with KCNQ1 block; parental CHO-K1, FluxOR thallium flux fluorescence ratio; active compounds read low; zero means no signal rise above baseline; fluorescence ratio (Tl flux) at 10 µM; 1,600 tested, 21% active; AID 588366;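 active = mean of duplicate thallium-flux fluorescence ratios in parental host cells more than 5 SD below the buffer control mean, cut at about 0.38 in these data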;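 note: ratio is peak minus minimum fluorescence divided by baseline fluorescence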
KCNQ1 ephys val = human KCNQ1 inhibition validated by electrophysiology; shares compounds with KCNQ1 block; KCNQ1-CHO cells, automated patch clamp current; calls only at 10 µM; 490 tested, 20% active; AID 624120;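 active = KCNQ1 current drop exceeding 3 SD of negative control wells, seen in both duplicate runs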;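 note: steady state current during a 2 s step from -80 to +40 mV; negative values mean current inhibition and positive values mean potentiation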
KCNQ2 inh = selectivity of KCNQ1 inhibitors: inhibition of rat KCNQ2 channel; shares compounds with KCNQ1 block; KCNQ2 cells, FluxOR thallium flux fluorescence; 1,600 tested, 71% active; inhibition, % at 10 µM; AID 651746;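 active = mean percent inhibition of the KCNQ2 thallium signal more than 5 SD above the buffer-only control wells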;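 note: KCNQ2 expressed in CHO cells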
KCNQ1 KCNE1 spec = KCNQ1 inhibitor that also blocks human KCNQ1/KCNE1 channel | 1,600 tested, 77% active | KCNQ1/KCNE1 cells, FluxOR thallium flux fluorescence | AID 652147 | shares compounds with KCNQ1 block | inhibition, % at 10 µM;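 active = mean percent inhibition of duplicate wells above the buffer-only control mean plus 3 SD of those controls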
Of the large screens only hits and unclear results are named; the others gave an inactive call (follow-up assays come after a bar, where shown). This is a sample that favours compounds with a hit; in the whole collection about 3.8% have one here.

c1ccc(CN2CCN(c3ncnc4c3[nH]c3ccccc34)CC2)cc1	KCNQ1 block 7 | KCNQ1 inh valid 132 | CHO Tl flux inactive | KCNQ2 inh 120% | KCNQ1 KCNE1 spec 82%
O=C(OCCN1CCN(c2ncc(C(F)(F)F)cc2Cl)CC1)c1ccc(F)cc1	none
Cc1c(Cl)cccc1NC(=O)CSc1ncnc2c1cnn2CCc1ccccc1	none
Cc1cccc(N2CCN(C(=O)c3noc4c3COc3ccc(C)cc3-4)CC2C)c1 (configuration not stated)	KCNQ1 block 10 | KCNQ1 inh valid 88 | CHO Tl flux inactive | KCNQ2 inh 98% | KCNQ1 KCNE1 spec 112%
CCOc1ccccc1C(=O)Nc1cccc2ccccc12	none
CC1CN(C(=S)Nc2ccccc2)C(C)CN1C=O (configuration not stated)	none (no result: KCNQ1 act, hERG protect, Kir21 block, KCNK9 block, KCNQ1 block)
CCC1(CC)Cc2ccccc2-c2nc(-c3ccccc3)oc(=O)c21	KCNQ1 block 7 | KCNQ1 inh valid 60 | CHO Tl flux inactive | KCNQ2 inh 103% | KCNQ1 KCNE1 spec 91%
COc1ccc(CCNc2nc(N3CCCCC3)nc(N3CCCCC3)n2)cc1OC	KCNQ1 block 6 | KCNQ1 inh valid 106 | CHO Tl flux 0.37 | KCNQ2 inh 123% | KCNQ1 KCNE1 spec active
Cc1ccc(CSc2nnc(CCCCCNC(=O)OC(C)(C)C)o2)cc1	none
COC(=O)C1CC(O)C(O)C(O)C1 (configuration not stated)	none (no result: KCNQ1 act, hERG protect, Kir21 block, KCNK9 block, KCNQ1 block)
Cc1c(C)n(C(=O)CSc2nc3ccccc3[nH]2)c2ccccc12	KCNQ1 block 7 | KCNQ1 inh valid 139 | CHO Tl flux inactive | KCNQ1 ephys val inactive | KCNQ2 inh 124% | KCNQ1 KCNE1 spec 190%
Cc1ccc(OCCN2CCN(c3ncnc4sc(C)c(C)c34)CC2)cc1	KCNQ1 block 11, KCNK3 inh -10.6 | KCNQ1 inh valid 125.5 | CHO Tl flux 0.371 | KCNQ2 inh 139.7% | KCNQ1 KCNE1 spec 107.5%
O=C(Nc1cccc(C(F)(F)F)c1)c1cccnc1	none
O=C(Nc1ccccc1)C1C(c2ccccc2)C1(Cl)Cl (configuration not stated)	KCNQ1 block 14 | KCNQ1 inh valid 102 | CHO Tl flux inactive | KCNQ1 ephys val active | KCNQ2 inh 101% | KCNQ1 KCNE1 spec 136%
c1ccc(-n2cnnc2SCc2cn3ccsc3n2)cc1	none
CCOc1ccc(C(=O)Nc2ccc(NC(=O)c3ccccc3)cc2)cc1Br	none
COCCCNC(=O)/C(C#N)=c1\s/c(=C\c2ccccc2OC(F)F)c(=O)n1CCCOC	none
COc1ccccc1N(C)S(=O)(=O)c1ccc(C(=O)NCc2ccccc2CN2CCCC2)cc1	none (no result: KCNQ1 act, hERG protect, Kir21 block, KCNK9 block, KCNQ1 block)
Cc1nc2ccc(NS(=O)(=O)c3ccc4c(c3)OCCO4)cc2s1	KCNQ1 block 10 | KCNQ1 inh valid 98 | CHO Tl flux inactive | KCNQ1 ephys val inactive | KCNQ2 inh 69% | KCNQ1 KCNE1 spec 90%
COc1cc(C(=O)COC(=O)C2CCN(c3ccc(C(F)(F)F)cn3)CC2)ccc1OC(F)F	KCNQ1 block 6 | KCNQ1 inh valid 62 | CHO Tl flux inactive | KCNQ2 inh 115% | KCNQ1 KCNE1 spec 62%
COc1ccc(S(=O)(=O)C(C#N)c2nc3ccccc3nc2N2CCCC(C)C2)cc1 (configuration not stated)	KCNQ1 block 9 | KCNQ1 inh valid 124.5 | CHO Tl flux inactive | KCNQ1 ephys val inactive | KCNQ2 inh 106.0% | KCNQ1 KCNE1 spec 126.0%
S=C(NCCc1cccc(Cl)c1)NCc1ccccc1	KCNQ1 block 8 | KCNQ1 inh valid 66.0 | CHO Tl flux inactive | KCNQ2 inh inactive | KCNQ1 KCNE1 spec 55.5%
COc1cc2c(cc1OC)CN(C(=O)CN1CCN(S(=O)(=O)c3ccccc3Br)CC1)CC2	none
CC1(C)CC(=O)C2=C(C1)Nc1ccccc1NC2	KCNQ1 block 7 | KCNQ1 inh valid inactive | CHO Tl flux inactive | KCNQ2 inh inactive | KCNQ1 KCNE1 spec inactive
c1ccc(OCCn2c(-c3ccco3)nc3ccccc32)cc1	none
COC(=O)c1sc(NC(=O)COc2ccc(OC)cc2)nc1C	none
O=C(Nc1ccc(NC(=S)NC(=O)c2ccccc2F)cc1)c1cccs1	KCNQ1 block 6 | KCNQ1 inh valid 94 | CHO Tl flux inactive | KCNQ1 ephys val active | KCNQ2 inh 63% | KCNQ1 KCNE1 spec 132%
O=C(Cn1cnc2ccccc2c1=O)N1CCN(c2ccccc2)CC1	KCNQ1 block 7 | KCNQ1 inh valid inactive | CHO Tl flux inactive | KCNQ2 inh inactive | KCNQ1 KCNE1 spec inactive
Cc1nc2ccc(NS(=O)(=O)c3ccc(C)c(C)c3)cc2s1	KCNQ1 block 7 | KCNQ1 inh valid 68 | CHO Tl flux inactive | KCNQ2 inh inactive | KCNQ1 KCNE1 spec inactive
CN(C)CCOc1ccc2ccccc2c1	none
CNc1ccc2c3c(cccc13)C(=O)N(C)C2=O	KCNQ1 block 32 | KCNQ1 inh valid active | CHO Tl flux 0.003 | KCNQ2 inh inactive | KCNQ1 KCNE1 spec inactive
Cc1ccc(CN2CCN(/N=C/c3ccc(C(=O)O)cc3)CC2)cc1	none
COc1cc(/C=C/C(=O)OCC(=O)N2CCC(C)CC2)ccc1O	none
CC(=O)n1nc(-c2ccccc2)nc1NCc1ccc(N(C)C)cc1	none
S=C(NCCc1ccccc1)Nc1cccc2cnccc12	KCNQ1 block 7 | KCNQ1 inh valid 29.0 | CHO Tl flux inactive | KCNQ2 inh inactive | KCNQ1 KCNE1 spec inactive

Bioassay records deposited in PubChem by Johns Hopkins Ion Channel Center.
